Test results: ChEMBL document CHEMBL3751758, “Cysteine-Rich Peptide Family with Unusual Disulfide Connectivity from Jasminum sambac” (J Nat Prod, 2015)
Calls of active or inactive are those of the source. The calls are words filed in the database; no cut-off is given here. Bridge positions count the residues as written; N and C are the ends. Peptide text beside a SMILES is read from it.

What was measured:
Carboxypeptidase A1 = molecular target: T1, Carboxypeptidase A1 (Homo sapiens, UniProt P15085); experiment: Stability of the compound in Tris buffer assessed as carboxypeptidase A (unknown origin)-mediated compound degradation at pH 7.5 at 37 degC after 4 hrs by UPLC analysis; assay type: ADME; conditions: pH 7.5, 4 h
T1 sequence (P15085 whole entry): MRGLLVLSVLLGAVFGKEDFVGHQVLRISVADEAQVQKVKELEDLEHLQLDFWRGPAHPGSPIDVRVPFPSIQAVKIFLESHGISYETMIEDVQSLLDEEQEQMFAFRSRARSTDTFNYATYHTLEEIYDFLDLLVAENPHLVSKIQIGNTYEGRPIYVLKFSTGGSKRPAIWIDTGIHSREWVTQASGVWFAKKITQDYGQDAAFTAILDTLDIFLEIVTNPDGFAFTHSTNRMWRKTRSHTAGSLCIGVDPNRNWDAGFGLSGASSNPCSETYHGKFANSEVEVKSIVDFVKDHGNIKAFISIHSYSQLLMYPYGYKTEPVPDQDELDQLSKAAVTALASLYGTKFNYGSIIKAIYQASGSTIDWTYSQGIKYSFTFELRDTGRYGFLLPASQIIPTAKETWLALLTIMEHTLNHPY
Summary of the method: (§1)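 Peptide was incubated with or without carboxypeptidase A at 50:1 (w/w) in 50 mM Tris/100 mM NaCl pH 7.5 at 37 °C for up to 6 h. Collected peaks were checked by MALDI-TOF, and stability was judged from UPLC peak areas.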

[1] = Stability of the compound in NH4HCO3 buffer assessed as trypsin (unknown origin)-mediated degradation at pH 7.8 at 37 degC after 1 hr by UPLC analysis; assay type: ADME; conditions: human, pH 7.8, 1 h
[2] = (§2) Stability of the compound in 100 mM sodium citrate buffer assessed as pepsin (unknown origin)-mediated compound degradation by measuring intact compound level at pH 2.5 at 37 degC after 4 hrs by UPLC analysis; assay type: ADME; conditions: human, buffer, pH 2.5, 4 h
Staphylococcus aureus = experiment: Antibacterial activity against Staphylococcus aureus ATCC 12600 up to 100 uM by radial diffusion assay; assay type: functional, organism-based
Summary of the method: (§3)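 Radial diffusion assay under low-salt conditions (10 mM Na3PO4). Strains were grown in trypticase soy broth. D4R peptide dendrimer was the positive control.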

[3] = molecular target: T2, Carboxypeptidase A1 (Bos taurus) (UniProt P00730); experiment: Inhibition of bovine carboxypeptidase A using N-(4-methoxyphenylazoformyl)phenylalanine as substrate at 0.1 to 100 uM
T2 sequence (whole entry): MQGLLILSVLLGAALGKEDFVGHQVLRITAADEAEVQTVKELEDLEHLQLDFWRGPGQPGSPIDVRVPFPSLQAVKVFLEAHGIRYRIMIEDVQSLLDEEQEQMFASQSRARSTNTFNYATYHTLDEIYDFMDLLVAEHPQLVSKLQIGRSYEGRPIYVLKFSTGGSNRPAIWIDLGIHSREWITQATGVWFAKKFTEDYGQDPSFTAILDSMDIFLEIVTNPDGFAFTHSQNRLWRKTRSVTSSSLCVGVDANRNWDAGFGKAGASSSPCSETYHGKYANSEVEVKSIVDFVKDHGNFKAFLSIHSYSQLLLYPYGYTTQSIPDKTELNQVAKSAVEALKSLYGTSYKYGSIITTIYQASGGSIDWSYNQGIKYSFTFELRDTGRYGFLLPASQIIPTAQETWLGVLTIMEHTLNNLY
Summary of the method: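 Peptide at 0.1–100 µM was combined with 0.1 mM N-(4-methoxyphenylazoformyl)phenylalanine substrate. The reaction was started with 25 nM bovine carboxypeptidase A, and substrate hydrolysis was followed at 350 nm.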

Escherichia coli = experiment: Antibacterial activity against Escherichia coli ATCC 25922 up to 100 uM by radial diffusion assay; assay type: functional, organism-based; summary of the method: as §3
Vero = experiment: Cytotoxicity against African green monkey Vero cells at 10 uM after 24 hrs by Presto Blue-based cell viability assay; conditions: chlorocebus sabaeus
Summary of the method: (§4)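 Cells were seeded at 8 x 10^3 per well in DMEM with 10% FBS and 1% penicillin/streptomycin, at 37 °C under 5% CO2. After 24 h, peptide was added at 0.01–10 µM in triplicate for 24 h. PrestoBlue was then added for 1 h at 37 °C and absorbance read at 570 nm. Controls were 1% Triton X-100 and PBS.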

Candida albicans = experiment: Antifungal activity against Candida albicans 11006 up to 100 uM by radial diffusion assay; assay type: functional, organism-based; summary of the method: as §3
[4] = Hemolytic activity in human type O+ erythrocytes up to 10 uM after 4 hrs by spectrophotometric analysis; assay type: ADME, cell-based; conditions: erythrocyte
Summary of the method: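 Erythrocytes came from fresh type O+ blood of a healthy volunteer. Cells were pelleted at 1000 rpm for 15 min, washed three times in PBS and diluted 100X in PBS. Peptide at various concentrations was mixed with an equal volume of cells for 4 h at 37 °C. Plates were spun at 1000 rpm for 5 min and supernatant absorbance read at 415 nm. Controls were 0.1% Triton X-100 and PBS.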

[5] = Stability of the compound in boiling water assessed as compound remaining after 1 hr by UPLC analysis; assay type: physicochemical; conditions: read-out: Stability
HUVEC = experiment: Cytotoxicity against HUVEC at 10 uM after 24 hrs by Presto Blue-based cell viability assay; conditions: human; summary of the method: as §4
carboxypeptidase A = molecular target: T3, carboxypeptidase A (Homo sapiens, UniProt P15085); experiment: Stability of the compound in Tris buffer assessed as carboxypeptidase A (unknown origin)-mediated compound degradation by measuring intact compound level at pH 7.5 at 37 degC after 6 hrs by UPLC analysis; assay type: ADME; conditions: read-out: Stability; summary of the method: as §1
T3 sequence (P15085 whole entry): T1 sequence (P15085 whole entry)

trypsin = experiment: Stability of the compound in NH4HCO3 buffer assessed as trypsin (unknown origin)-mediated degradation by measuring intact compound level at pH 7.8 at 37 degC after 8 hrs by UPLC analysis; assay type: ADME; conditions: human, read-out: Stability
pepsin = experiment: as §2; assay type: ADME; conditions: human, pepsin in 100 mM sodium citrate buffer, pH 2.5; read-out: Stability

In the case of CC(C)C[C@H](NC(=O)[C@@H]1CCCN1C(=O)[C@H](CO)NC(=O)[C@H](Cc1ccccc1)NC(=O)CNC(=O)[C@@H]1CCCN1C(=O)[C@@H]1CCCN1C(=O)[C@H](CCCN=C(N)N)NC(=O)[C@@H](N)CCCCN)C(=O)O, the Stability (Carboxypeptidase A1) is reported as “Unstable”, the Stability [1] is reported as “Unstable” and the Stability [2] is reported as “Unstable”.

In the case of CC(C)C[C@H](NC(=O)[C@H](CCCNC(=N)N)NC(=O)CNC(=O)[C@H](CCCNC(=N)N)NC(=O)[C@H](CCCNC(=N)N)NC(=O)[C@H](Cc1ccc(O)cc1)NC(=O)[C@H](CC(C)C)NC(=O)[C@@H](N)CCCNC(=N)N)C(=O)N[C@@H](Cc1ccc(O)cc1)C(=O)N[C@@H](CCCNC(=N)N)C(=O)N[C@@H](CCCNC(=N)N)C(=O)N[C@@H](CC(N)=O)C(=O)N[C@@H](Cc1cnc[nH]1)C(=O)N[C@H](C(=O)O)C(C)C (H-RLYRRGRLYRRNHV-OH), the Stability (Carboxypeptidase A1) is reported as “Unstable”, the Stability [1] is reported as “Unstable” and the Stability [2] is reported as “Unstable”.

In the case of CC[C@H](C)[C@H](NC(=O)[C@@H](NC(=O)[C@H](CC(N)=O)NC(=O)[C@@H]1CSSC[C@@H]2NC(=O)[C@H](CC(=O)O)NC(=O)[C@H](CO)NC(=O)[C@H](CC(N)=O)NC(=O)[C@H](CO)NC(=O)[C@H](CCCNC(=N)N)NC(=O)[C@@H]3CSSC[C@H](NC(=O)[C@H]([C@@H](C)CC)NC(=O)[C@H](CCCNC(=N)N)NC(=O)[C@H](Cc4c[nH]c5ccccc45)NC(=O)[C@H]([C@@H](C)CC)NC(=O)[C@H]([C@@H](C)CC)NC(=O)[C@H](CC(N)=O)NC2=O)C(=O)N[C@@H](CCCNC(=N)N)C(=O)N[C@@H](CC(=O)O)C(=O)NCC(=O)N[C@@H](CSSC[C@H](NC(=O)[C@H](CC(C)C)NC(=O)[C@@H](N)CCC(N)=O)C(=O)N[C@@H](CC(C)C)C(=O)N[C@@H](CCC(N)=O)C(=O)N3)C(=O)N1)C(C)C)C(=O)O (H-QLCLQCRSNSDCNIIWRICRDGCCNVI-OH; disulfide 3-23, 6-19, 12-24), the Activity (Staphylococcus aureus) is reported as “inactive”, the inhibition [3] is reported as “inactive” and the Activity (Escherichia coli) is reported as “inactive”. For the same compound, the Activity (Vero) was “Non-toxic”, the Activity (Candida albicans) was “inactive” and the Activity [4] was “Non-toxic”. For the same compound, the remaining at 1 h [5] was 96%, the Activity (HUVEC) was “Non-toxic” and the remaining at 6 h (carboxypeptidase A) was greater than 90%. It also gave a remaining at 8 h (trypsin) of 73% and a remaining at 4 h (pepsin) greater than 90%.
